Results from ChEMBL document CHEMBL1149611, “Anti-malarial activity of N6-modified purine analogues” (Bioorg Med Chem, 2007).

Columns and labels:
Plasmodium falciparum [1] = test: Antimalarial activity against chloroquine,pyrimethamine-resistant Plasmodium falciparum K1 after 24 hrs; assay type: functional, organism-based; conditions: K1, 24 h
In short: (§1)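 [³H]hypoxanthine incorporation assay. Compounds dissolved in DMSO and serially diluted in assay medium, final DMSO ≤0.01%. P. falciparum culture at 0.5% parasitaemia (65-75% ring stage), 2.5% haematocrit. Incubated 24 h at 37 °C in 5% CO₂, then [³H]hypoxanthine (0.1 µCi/well) added for a further 24 h. Incorporated radioactivity counted by scintillation. IC50 obtained by curve fitting. Chloroquine diphosphate used as standard.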

Plasmodium falciparum [2] = test: Antimalarial activity against chloroquine, pyrimethamine and cycloguanil-resistant Plasmodium falciparum VS1 after 24 hrs; assay type: functional, organism-based; conditions: VS1, 24 h; in short: as §1
Plasmodium falciparum [3] = test: Antimalarial activity against drug-sensitive Plasmodium falciparum 3D7 after 24 hrs; assay type: functional, organism-based; conditions: 3D7, 24 h; in short: as §1
[4] = Selectivity index, ratio of CC50 for human KB cells to IC50 for Plasmodium falciparum VS1; assay type: functional
KB = test: Cytotoxicity against human KB cells; assay type: functional
[5] = Selectivity index, ratio of CC50 for human KB cells to IC50 for Plasmodium falciparum K1; assay type: functional
[6] = Selectivity index, ratio of CC50 for human KB cells to IC50 for Plasmodium falciparum 3D7; assay type: functional
Plasmodium berghei [7] = test: Antiparasitemia activity against Plasmodium berghei infected mice (Mus musculus) at 30 mg/kg subcutaneous dose for 4 days; assay type: functional
In short: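 Male CD-1 outbred mice (20 g), infected intravenously with 2×10^6 P. berghei AS parasitized red cells, received subcutaneous 0.2 mL doses in 10% DMSO/0.05% Tween 80 in water at 2 h (day 0) and on days 1, 2, 3 and 4. Day-5 Giemsa blood smears were counted microscopically, and mean group parasitaemia was expressed as % inhibition versus untreated mice.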

Plasmodium berghei [8] = test: Antiparasitemia activity against Plasmodium berghei infected mice (Mus musculus) at 30 mg/kg peroral dose for 4 days; assay type: functional; conditions: route oral
In short: (§2)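 Peters' suppressive test: 20 g male CD-1 mice were infected iv with 2×10^6 P. berghei AS-parasitized erythrocytes. Compound was dosed orally, 0.2 mL, in standard suspending formula (0.5% Na carboxymethylcellulose, 0.5% benzyl alcohol, 0.4% Tween 80, 0.9% NaCl) at 2 h and on days 1–4 post-infection. Parasitaemia was read microscopically from Giemsa films on day 5 as % inhibition relative to the untreated group's arithmetic mean.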

Plasmodium berghei [9] = test: Antiparasitemia activity against Plasmodium berghei infected mice (Mus musculus) at 100 mg/kg peroral dose for 4 days; assay type: functional; conditions: route oral; in short: as §2
Plasmodium berghei [10] = test: Antiparasitemia activity against Plasmodium berghei infected mice (Mus musculus) at 100 mg/kg intravenous dose for 4 days; assay type: functional
In short: (§3)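 CD-1 outbred male mice (20 g) were infected intravenously with 2×10^6 P. berghei AS parasitized red cells. Drug in 5% dextrose was given iv, 0.2 mL, at 2 h (day 0) and on days 1, 2, 3 and 4 post-infection. Day-5 Giemsa-stained blood films were counted, and results were expressed as % inhibition of mean group parasitaemia versus the untreated group.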

Plasmodium berghei [11] = test: Antiparasitemia activity against Plasmodium berghei infected mice (Mus musculus) at 10 mg/kg intravenous dose for 4 days; assay type: functional; in short: as §3

CN(N)c1ncnc2[nH]cnc12
IC50 (Plasmodium falciparum [1]): 478 µM | IC50 (Plasmodium falciparum [2]): 419 µM | IC50 (Plasmodium falciparum [3]): 508 µM

CON(C)c1ncnc2[nH]cnc12
IC50 (Plasmodium falciparum [1]): > 613 µM | IC50 (Plasmodium falciparum [2]): > 613 µM | IC50 (Plasmodium falciparum [3]): > 613 µM

CON(C)c1ncnc2c1ncn2[C@@H]1O[C@H](CO)[C@@H](O)[C@H]1O
Ratio CC50/IC50 [4]: <1 | CC50 (KB): 15.3 µM | IC50 (Plasmodium falciparum [1]): 12.5 µM | Ratio CC50/IC50 [5]: 1.2 | IC50 (Plasmodium falciparum [2]): 25.2 µM | Ratio CC50/IC50 [6]: <1 | IC50 (Plasmodium falciparum [3]): 21.8 µM

OC[C@H]1O[C@@H](n2cnc3/c(=N\O)[nH]cnc32)[C@H](O)[C@@H]1O
Ratio CC50/IC50 [4]: 5.2 | CC50 (KB): 44.3 µM | IC50 (Plasmodium falciparum [1]): 6.9 µM | Ratio CC50/IC50 [5]: 6.4 | IC50 (Plasmodium falciparum [2]): 8.56 µM | Ratio CC50/IC50 [6]: 3.8 | IC50 (Plasmodium falciparum [3]): 11.6 µM

Nc1nc2c(ncn2[C@@H]2O[C@H](CO)[C@@H](O)[C@H]2O)/c(=N\O)[nH]1
Ratio CC50/IC50 [4]: 21.1 | CC50 (KB): 281 µM | IC50 (Plasmodium falciparum [1]): 10.8 µM | Ratio CC50/IC50 [5]: 25.9 | IC50 (Plasmodium falciparum [2]): 13.3 µM | Ratio CC50/IC50 [6]: 17.5 | IC50 (Plasmodium falciparum [3]): 16 µM

NNc1ncnc2c1ncn2[C@@H]1O[C@H](CO)[C@@H](O)[C@H]1O
Ratio CC50/IC50 [4]: <1 | CC50 (KB): 2.26 µM | IC50 (Plasmodium falciparum [1]): 7.48 µM | Ratio CC50/IC50 [5]: <1 | IC50 (Plasmodium falciparum [2]): 7.92 µM | Ratio CC50/IC50 [6]: <1 | IC50 (Plasmodium falciparum [3]): 13.3 µM

CO/N=c1/[nH]cnc2c1ncn2[C@@H]1O[C@H](CO)[C@@H](O)[C@H]1O
Ratio CC50/IC50 [4]: <1 | CC50 (KB): 6.16 µM | IC50 (Plasmodium falciparum [1]): 20.6 µM | Ratio CC50/IC50 [5]: <1 | IC50 (Plasmodium falciparum [2]): 9.87 µM | Ratio CC50/IC50 [6]: <1 | IC50 (Plasmodium falciparum [3]): 11.4 µM

CO/N=c1/[nH]c(N)nc2c1ncn2[C@@H]1O[C@H](CO)[C@@H](O)[C@H]1O
Ratio CC50/IC50 [4]: 3.5 | CC50 (KB): 784 µM | IC50 (Plasmodium falciparum [1]): 184 µM | Ratio CC50/IC50 [5]: 4.3 | IC50 (Plasmodium falciparum [2]): 225 µM | Ratio CC50/IC50 [6]: 3.4 | IC50 (Plasmodium falciparum [3]): 232 µM

Nc1nc2c(ncn2[C@@H]2O[C@H](CO)[C@@H](O)[C@H]2O)/c(=N\OCc2ccccc2)[nH]1
IC50 (Plasmodium falciparum [2]): 126 µM | IC50 (Plasmodium falciparum [3]): 183 µM

c1ccc(CO/N=c2/[nH]cnc3[nH]cnc23)cc1
IC50 (Plasmodium falciparum [2]): 352 µM | IC50 (Plasmodium falciparum [3]): 400 µM

NNc1nc(N)nc2[nH]cnc12
Ratio CC50/IC50 [4]: 11.2 | CC50 (KB): 1000 µM | IC50 (Plasmodium falciparum [1]): 109 µM | Ratio CC50/IC50 [5]: 9.2 | IC50 (Plasmodium falciparum [2]): 89.3 µM | Ratio CC50/IC50 [6]: 5.3 | IC50 (Plasmodium falciparum [3]): 189 µM

CO/N=c1/[nH]cnc2[nH]cnc12
Ratio CC50/IC50 [4]: 2.1 | CC50 (KB): 1260 µM | IC50 (Plasmodium falciparum [1]): 354 µM | Ratio CC50/IC50 [5]: 3.6 | IC50 (Plasmodium falciparum [2]): > 606 µM | Ratio CC50/IC50 [6]: 12.7 | IC50 (Plasmodium falciparum [3]): 98.9 µM

C=CCO/N=c1/[nH]cnc2c1ncn2[C@@H]1O[C@H](CO)[C@@H](O)[C@H]1O
IC50 (Plasmodium falciparum [2]): 34 µM | IC50 (Plasmodium falciparum [3]): 3.31 µM

OC[C@H]1O[C@@H](n2cnc3/c(=N\OCc4ccccc4)[nH]cnc32)[C@H](O)[C@@H]1O
Ratio CC50/IC50 [4]: 62.6 | CC50 (KB): 889 µM | IC50 (Plasmodium falciparum [2]): 14.2 µM | Ratio CC50/IC50 [6]: 67.6 | IC50 (Plasmodium falciparum [3]): 13.2 µM

CON(C)c1nc(N)nc2c1ncn2[C@@H]1O[C@H](CO)[C@@H](O)[C@H]1O
IC50 (Plasmodium falciparum [1]): > 306 µM | IC50 (Plasmodium falciparum [2]): > 306 µM | IC50 (Plasmodium falciparum [3]): > 306 µM

ONc1ncnc2[nH]cnc12
Ratio CC50/IC50 [4]: 267 | CC50 (KB): 1490 µM | IC50 (Plasmodium falciparum [1]): 10.2 µM | Ratio CC50/IC50 [5]: 146 | IC50 (Plasmodium falciparum [2]): 5.57 µM | Ratio CC50/IC50 [6]: 199 | IC50 (Plasmodium falciparum [3]): 7.48 µM | Activity (Plasmodium berghei [7]): 1.8% | Activity (Plasmodium berghei [8]): 3.9%

c1ccc(NNc2ncnc3[nH]cnc23)cc1
Ratio CC50/IC50 [4]: 8.43 | CC50 (KB): 167 µM | IC50 (Plasmodium falciparum [2]): 19.8 µM | Ratio CC50/IC50 [6]: 8.64 | IC50 (Plasmodium falciparum [3]): 19.3 µM

NNc1ncnc2[nH]cnc12
Ratio CC50/IC50 [4]: 2.6 | CC50 (KB): 49.3 µM | IC50 (Plasmodium falciparum [1]): 22.1 µM | Ratio CC50/IC50 [5]: 2.2 | IC50 (Plasmodium falciparum [2]): 18.8 µM | Ratio CC50/IC50 [6]: 2.1 | IC50 (Plasmodium falciparum [3]): 23.1 µM

CN(N)c1nc(N)nc2[nH]cnc12
IC50 (Plasmodium falciparum [1]): > 558 µM | IC50 (Plasmodium falciparum [2]): > 558 µM | IC50 (Plasmodium falciparum [3]): > 558 µM

Nc1nc2[nH]cnc2/c(=N\O)[nH]1
Ratio CC50/IC50 [4]: 2.7 | CC50 (KB): 45 µM | IC50 (Plasmodium falciparum [1]): 9.03 µM | Ratio CC50/IC50 [5]: 5 | IC50 (Plasmodium falciparum [2]): 16.8 µM | Ratio CC50/IC50 [6]: 1.6 | IC50 (Plasmodium falciparum [3]): 27.8 µM

CO/N=c1/[nH]c(N)nc2[nH]cnc12
IC50 (Plasmodium falciparum [1]): 435 µM | IC50 (Plasmodium falciparum [2]): > 555 µM | IC50 (Plasmodium falciparum [3]): 428 µM

CN(N)c1ncnc2c1ncn2[C@@H]1O[C@H](CO)[C@@H](O)[C@H]1O
Ratio CC50/IC50 [4]: 4.5 | CC50 (KB): 101 µM | IC50 (Plasmodium falciparum [1]): 35.4 µM | Ratio CC50/IC50 [5]: 2.9 | IC50 (Plasmodium falciparum [2]): 22.5 µM | Ratio CC50/IC50 [6]: 1.4 | IC50 (Plasmodium falciparum [3]): 72.7 µM

NNc1nc(N)nc2c1ncn2[C@@H]1O[C@H](CO)[C@@H](O)[C@H]1O
Ratio CC50/IC50 [4]: 112 | CC50 (KB): 1360 µM | IC50 (Plasmodium falciparum [1]): 10 µM | Ratio CC50/IC50 [5]: 136 | IC50 (Plasmodium falciparum [2]): 12.2 µM | Ratio CC50/IC50 [6]: 134 | Activity (Plasmodium berghei [9]): 26.8% | IC50 (Plasmodium falciparum [3]): 10.2 µM | Activity (Plasmodium berghei [7]): 14% | Activity (Plasmodium berghei [10]): 43.9% | Activity (Plasmodium berghei [8]): 22.3%

CN(N)c1nc(N)nc2c1ncn2[C@@H]1O[C@H](CO)[C@@H](O)[C@H]1O
Ratio CC50/IC50 [4]: 5008 | CC50 (KB): 1480 µM | IC50 (Plasmodium falciparum [1]): 3.6 µM | Ratio CC50/IC50 [5]: 410 | IC50 (Plasmodium falciparum [2]): 0.29 µM | Ratio CC50/IC50 [6]: 533 | Activity (Plasmodium berghei [9]): 4.8% | IC50 (Plasmodium falciparum [3]): 2.27 µM | Activity (Plasmodium berghei [7]): 28.3% | Activity (Plasmodium berghei [10]): 14% | Activity (Plasmodium berghei [8]): 12.3%

OC[C@H]1O[C@@H](n2cnc3c(NNc4ccccc4)ncnc32)[C@H](O)[C@@H]1O
Ratio CC50/IC50 [4]: 9.9 | CC50 (KB): 109 µM | IC50 (Plasmodium falciparum [2]): 11 µM | Ratio CC50/IC50 [6]: 7.68 | IC50 (Plasmodium falciparum [3]): 14.2 µM

CCN(CC)CCCC(C)Nc1ccnc2cc(Cl)ccc12 (centres undefined) [CHLOROQUINE]
CC50 (KB): 187 µM | Activity (Plasmodium berghei [11]): 100%

COc1cc([C@@H]2c3cc4c(cc3[C@H](O)[C@H]3COC(=O)[C@H]23)OCO4)cc(OC)c1OC [PODOFILOX]
CC50 (KB): 0.048 µM

CCc1nc(N)nc(N)c1-c1ccc(Cl)cc1 [PYRIMETHAMINE]
Activity (Plasmodium berghei [7]): 100% | Activity (Plasmodium berghei [8]): 100%
